Data set [1] addresses Arylsulfatase (Pseudomonas aeruginosa (strain ATCC 15692 / PAO1 / 1C / PRS 101 / LMG12228), UniProt P51691). The experiment in a line: Inhibition of Pseudomonas aeruginosa recombinant arylsulfatase A expressed in Escherichia coli.
A short description of data set [2]: Inhibition of Helix pomatia type H1 recombinant sulfatase expressed in Escherichia coli. An outline of the steps: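 Snail sulfatase incubated at pH 7 with 0–500 µM 3-nitrophenyl sulfamate; residual activity plotted semi-logarithmically against time, and pseudo-first-order rates replotted against inactivator concentration to fit Ki and kinact (E + I ⇌ E·I → E–P).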

The nature of data set [3]: Inhibition of Patella vulgata type 5 recombinant sulfatase expressed in Escherichia coli. The method in brief:
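Limpet sulfatase at pH 7 with 0–12.5 mM sulfamate; semi-logarithmic plots of residual activity over time, inactivation rates replotted against concentration to give Ki and kinact.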

A short description of data set [4]: Inhibition of abalone entrails type 8 recombinant sulfatase expressed in Escherichia coli by fast phase inactivation. Details: species or system Haliotis corrugata.
Data set [5] can be described thus: Inhibition of abalone entrails type 8 recombinant sulfatase expressed in Escherichia coli by slow phase inactivation. Also on record: species or system Haliotis corrugata.
The nature of data set [6]: Chemical decomposition at pH 7 after 15 mins. As to conditions: buffer.
Data set [7] in a line: Dissociation constant, pKa of the compound. The data set is classed as physicochemical.

Sequence of Arylsulfatase (P51691 whole entry): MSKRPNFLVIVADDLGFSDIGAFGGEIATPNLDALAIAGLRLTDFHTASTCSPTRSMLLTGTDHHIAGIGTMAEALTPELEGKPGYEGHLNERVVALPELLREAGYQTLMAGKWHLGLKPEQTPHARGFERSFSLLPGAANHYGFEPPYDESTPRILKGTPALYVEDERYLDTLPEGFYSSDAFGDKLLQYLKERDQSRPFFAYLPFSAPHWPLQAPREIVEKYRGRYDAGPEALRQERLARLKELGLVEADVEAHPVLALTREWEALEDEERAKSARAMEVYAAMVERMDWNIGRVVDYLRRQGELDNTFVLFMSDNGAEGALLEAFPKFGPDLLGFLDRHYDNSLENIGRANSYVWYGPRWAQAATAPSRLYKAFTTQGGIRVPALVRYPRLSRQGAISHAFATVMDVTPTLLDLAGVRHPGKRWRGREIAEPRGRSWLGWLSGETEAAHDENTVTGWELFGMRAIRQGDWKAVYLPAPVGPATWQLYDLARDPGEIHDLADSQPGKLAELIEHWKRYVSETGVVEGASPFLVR

Turning to `NS(=O)(=O)Oc1cccc([N+](=O)[O-])c1`, the Ki was found to be 0.13 µM in data set [1]; 35 µM in data set [2]; 980 µM in data set [3]; 1600 µM in data set [4]; 5000 µM in data set [5]. In data set [6], the decomposed at 0.25 h came to 4.2%.

Usually pKa stands for the pH at which an ionisable group is half protonated. Lower therefore signals a stronger acid or weaker base. For `O=[N+]([O-])c1ccc(OS(=O)(=O)O)cc1`, the pKa in data set [7] came out at 7.14.

Source of the values: ChEMBL document CHEMBL1154522, “Aryl sulfamates are broad spectrum inactivators of sulfatases: effects on sulfatases from various sources” (Bioorg Med Chem Lett, 2009).
